Test results: ChEMBL document CHEMBL4270642, “Boronic ester-linked macrocyclic lipopeptides as serine protease inhibitors targeting Escherichia coli type I signal peptidase” (Eur J Med Chem, 2018)
Converted amounts (≈) assume the structure as drawn.

Assays:
[1] = molecular target: Signal peptidase I (Escherichia coli K-12) (UniProt P00803); test: Inhibition of Escherichia coli type 1 signal peptidase lepB assessed as residual activity at 0.0049 uM preincubated for 10 mins followed by Dabcyl-VGGTATAYGAFSRPGLE-(EDANS)-OH substrate addition measured after 2 hrs by FRET based assay (reference value: 100%)
Sequence of Signal peptidase I (Escherichia coli K-12) (P00803 whole entry): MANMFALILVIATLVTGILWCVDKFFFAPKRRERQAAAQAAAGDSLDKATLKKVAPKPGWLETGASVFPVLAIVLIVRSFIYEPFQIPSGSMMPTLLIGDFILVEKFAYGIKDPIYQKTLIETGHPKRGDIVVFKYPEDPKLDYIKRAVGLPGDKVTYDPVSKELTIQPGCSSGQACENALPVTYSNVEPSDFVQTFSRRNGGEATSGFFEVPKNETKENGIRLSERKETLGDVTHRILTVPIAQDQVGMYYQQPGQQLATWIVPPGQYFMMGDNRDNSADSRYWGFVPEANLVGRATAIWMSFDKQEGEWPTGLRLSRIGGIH
Summary of the method: (§1)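 EcLepB (about 50 nM estimated) preincubated 10 min with compound. Reaction started with Dabcyl/EDANS FRET peptide at 8 µM final (Km 20 µM). Fluorescence followed continuously at 535 nm, 22 °C, for 2 h. Cleavage rates plotted against inhibitor concentration; IC50 from non-linear regression of sigmoidal dose-response curves.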

Acinetobacter baumannii = test: Antibacterial activity against Acinetobacter baumannii ATCC 19606 after 16 to 20 hrs by broth microdilution method; format: functional; settings: ATCC 19606 = CIP 70.34 = JCM 6841
Summary of the method: (§2)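 Broth microdilution in cation-adjusted Mueller-Hinton II per EUCAST/CLSI; two-fold compound series 64 down to 0.25 µg/mL final. Inoculum from fresh colonies (non-selective agar, 18-24 h, 35 ± 2 °C), adjusted to 0.5 McFarland, diluted to about 5 × 10^5 CFU/mL final. Static incubation 16-20 h at 35 ± 2 °C; MIC read visually as complete growth inhibition against medium-only wells.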

Pseudomonas aeruginosa [2] = test: Antibacterial activity against Pseudomonas aeruginosa PAO1 after 16 to 20 hrs by broth microdilution method; format: functional; summary of the method: as §2
[3] = molecular target: Signal peptidase I (Escherichia coli K-12) (UniProt P00803); test: Inhibition of Escherichia coli type 1 signal peptidase lepB assessed as residual activity at 0.0024 uM preincubated for 10 mins followed by Dabcyl-VGGTATAYGAFSRPGLE-(EDANS)-OH substrate addition measured after 2 hrs by FRET based assay (reference value: 100%); summary of the method: as §1
Klebsiella pneumoniae = test: Antibacterial activity against Klebsiella pneumoniae ATCC 13883 after 16 to 20 hrs by broth microdilution method; format: functional; summary of the method: as §2
[4] = molecular target: Signal peptidase I (Escherichia coli K-12) (UniProt P00803); test: Inhibition of Escherichia coli type 1 signal peptidase lepB assessed as residual activity at 5 uM preincubated for 10 mins followed by Dabcyl-VGGTATAYGAFSRPGLE-(EDANS)-OH substrate addition measured after 2 hrs by FRET based assay (reference value: 100%); summary of the method: as §1
Signal peptidase I = Signal peptidase I (Escherichia coli K-12, UniProt P00803); test: Inhibition of Escherichia coli type 1 signal peptidase lepB preincubated for 10 mins followed by Dabcyl-VGGTATAYGAFSRPGLE-(EDANS)-OH substrate addition measured after 2 hrs by FRET based assay; summary of the method: as §1
Sequence of Signal peptidase I (P00803 whole entry): as above

Escherichia coli [5] = test: Antibacterial activity against Escherichia coli ATCC 25922 after 16 to 20 hrs by broth microdilution method; format: functional; summary of the method: as §2
[6] = molecular target: Signal peptidase I (Escherichia coli K-12) (UniProt P00803); test: Inhibition of Escherichia coli type 1 signal peptidase lepB assessed as residual activity at 0.0098 uM preincubated for 10 mins followed by Dabcyl-VGGTATAYGAFSRPGLE-(EDANS)-OH substrate addition measured after 2 hrs by FRET based assay (reference value: 100%); summary of the method: as §1
Pseudomonas aeruginosa [7] = test: Antibacterial activity against efflux defective Pseudomonas aeruginosa PAO750 after 16 to 20 hrs by broth microdilution method; format: functional; summary of the method: as §2
[8] = molecular target: Signal peptidase I (Escherichia coli K-12) (UniProt P00803); test: Inhibition of Escherichia coli type 1 signal peptidase lepB assessed as residual activity at 0.625 uM preincubated for 10 mins followed by Dabcyl-VGGTATAYGAFSRPGLE-(EDANS)-OH substrate addition measured after 2 hrs by FRET based assay (reference value: 100%); summary of the method: as §1
Escherichia coli [9] = test: Antibacterial activity against tolC deficient Escherichia coli CH3130 after 16 to 20 hrs by broth microdilution method; format: functional; summary of the method: as §2
[10] = molecular target: Signal peptidase I (Escherichia coli K-12) (UniProt P00803); test: Inhibition of Escherichia coli type 1 signal peptidase lepB assessed as residual activity at 0.3125 uM preincubated for 10 mins followed by Dabcyl-VGGTATAYGAFSRPGLE-(EDANS)-OH substrate addition measured after 2 hrs by FRET based assay (reference value: 100%); summary of the method: as §1
HepG2 = test: Cytotoxicity against human HepG2 cells after 72 hrs by FMSA; format: cell-based; settings: HepG2, 72 h
Summary of the method: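 HepG2 (ATCC) grown in EMEM with 10% FBS, pen/strep, 2 mM L-glutamine, used up to 20 passages. Seeded at 1000 cells/well, cultured overnight, then dosed acoustically from DMSO stocks. Eight two-fold dilutions in duplicate from top 64 or 32 µM; 72 h at 37 °C, 5% CO2. Fluorescein diacetate hydrolysis read at ex 485/em 530 nm; IC50 by non-linear regression.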

Escherichia coli [11] = test: Antibacterial activity against Escherichia coli D22 CGSG 5163 harboring Ips mutant after 16 to 20 hrs by broth microdilution method; format: functional
Summary of the method: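 Broth microdilution in cation-adjusted Mueller-Hinton II broth, following EUCAST and CLSI guidelines. Two-fold series at final concentrations 64 down to 0.25 µg/mL, with medium-only and growth controls. Inoculum from fresh colonies (18-24 h, 35 °C ± 2 °C) adjusted to 0.5 McFarland, final ≈5 × 10^5 CFU/mL. Plates incubated unshaken 16-20 h at 35 °C ± 2 °C. MIC read visually as complete inhibition of growth.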

[12] = molecular target: Signal peptidase I (Escherichia coli K-12) (UniProt P00803); test: Inhibition of Escherichia coli type 1 signal peptidase lepB assessed as residual activity at 0.0781 uM preincubated for 10 mins followed by Dabcyl-VGGTATAYGAFSRPGLE-(EDANS)-OH substrate addition measured after 2 hrs by FRET based assay (reference value: 100%); summary of the method: as §1
[13] = molecular target: Signal peptidase I (Escherichia coli K-12) (UniProt P00803); test: Inhibition of Escherichia coli type 1 signal peptidase lepB assessed as residual activity at 10 uM preincubated for 10 mins followed by Dabcyl-VGGTATAYGAFSRPGLE-(EDANS)-OH substrate addition measured after 2 hrs by FRET based assay (reference value: 100%); summary of the method: as §1
[14] = molecular target: Signal peptidase I (Escherichia coli K-12) (UniProt P00803); test: Inhibition of Escherichia coli type 1 signal peptidase lepB assessed as residual activity at 0.0195 uM preincubated for 10 mins followed by Dabcyl-VGGTATAYGAFSRPGLE-(EDANS)-OH substrate addition measured after 2 hrs by FRET based assay (reference value: 100%); summary of the method: as §1
[15] = molecular target: Signal peptidase I (Escherichia coli K-12) (UniProt P00803); test: Inhibition of Escherichia coli type 1 signal peptidase lepB assessed as residual activity at 1.25 uM preincubated for 10 mins followed by Dabcyl-VGGTATAYGAFSRPGLE-(EDANS)-OH substrate addition measured after 2 hrs by FRET based assay (reference value: 100%); summary of the method: as §1
[16] = molecular target: Signal peptidase I (Escherichia coli K-12) (UniProt P00803); test: Inhibition of Escherichia coli type 1 signal peptidase lepB assessed as residual activity at 0.0012 uM preincubated for 10 mins followed by Dabcyl-VGGTATAYGAFSRPGLE-(EDANS)-OH substrate addition measured after 2 hrs by FRET based assay (reference value: 100%); summary of the method: as §1
Staphylococcus aureus = test: Antibacterial activity against Staphylococcus aureus ATCC 29213 after 16 to 20 hrs by broth microdilution method; format: functional; summary of the method: as §2
[17] = molecular target: Signal peptidase I (Escherichia coli K-12) (UniProt P00803); test: Inhibition of Escherichia coli type 1 signal peptidase lepB assessed as residual activity at 0.1563 uM preincubated for 10 mins followed by Dabcyl-VGGTATAYGAFSRPGLE-(EDANS)-OH substrate addition measured after 2 hrs by FRET based assay (reference value: 100%); summary of the method: as §1
[18] = molecular target: Signal peptidase I (Escherichia coli K-12) (UniProt P00803); test: Inhibition of Escherichia coli type 1 signal peptidase lepB assessed as residual activity at 2.5 uM preincubated for 10 mins followed by Dabcyl-VGGTATAYGAFSRPGLE-(EDANS)-OH substrate addition measured after 2 hrs by FRET based assay (reference value: 100%); summary of the method: as §1
[19] = molecular target: Signal peptidase I (Escherichia coli K-12) (UniProt P00803); test: Inhibition of Escherichia coli type 1 signal peptidase lepB assessed as residual activity at 0.0391 uM preincubated for 10 mins followed by Dabcyl-VGGTATAYGAFSRPGLE-(EDANS)-OH substrate addition measured after 2 hrs by FRET based assay (reference value: 100%); summary of the method: as §1
[20] = Hemolytic activity in human RBC at 100 uM after 45 mins by spectrophotometric method relative to control; format: ADME, cell-based, Erythrocyte; settings: red blood cells (erythrocytes), read-out: Activity
Summary of the method: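 Heparinized human blood; red cells washed three times in Tyrode buffer pH 7.4. Compound at 100 µM final with 1% DMSO and 50% RBC, shaken (250 rpm) 45 min at 37 °C. Cells pelleted (1000 × g, 10 min); supernatant haemoglobin at 540 nm. Percent lysis relative to buffer-only and 2% Triton X-100 controls.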

Compound | Activity [1] [%] | MIC (Acinetobacter baumannii) [µg/mL] | MIC (Pseudomonas aeruginosa [2]) [µg/mL] | Activity [3] [%] | MIC (Klebsiella pneumoniae) [µg/mL] | Activity [4] [%] | IC50 (Signal peptidase I) [nM] | MIC (Escherichia coli [5]) | Activity [6] [%] | MIC (Pseudomonas aeruginosa [7]) [µg/mL] | Activity [8] [%] | MIC (Escherichia coli [9]) [µg/mL] | Activity [10] [%] | IC50 (HepG2) [nM] | MIC (Escherichia coli [11]) [µg/mL] | Activity [12] [%] | Activity [13] [%] | Activity [14] [%] | Activity [15] [%] | hemolysis at 0.75 h, 100 µM [20] [%] | also measured
C[C@@H]1NC(=O)[C@@H](NC(=O)[C@H](C)NC(=O)[C@@H](NC(=O)[C@H](CCCN)NC(=O)C#Cc2ccc(-c3ccccc3)cc2)[C@@H](C)O)Cc2cn(nn2)CCO[C@@H]2C[C@@H]3OB1O[C@@H]3C2 | 97.1 | > 64 | > 64 | 106 | > 64 | 13.5 | 227 | > 64 µg/mL | 99 | > 64 | 25.8 | > 64 | 30 | 28200 | > 64 | 73.1 | 6.8 | 98.2 | 22.5 | 0.01 | Activity [16]: 103%; MIC (Staphylococcus aureus): 32 µg/mL (≈ 38.8 µM); Activity [17]: 58.2%; Activity [18]: 17.8%; Activity [19]: 89.3%
CCCCCCc1ccc(-c2c[nH]c3ccc(C(=O)N[C@@H](CCCN)C(=O)N[C@H](C(=O)N[C@@H](C)C(=O)N[C@H]4Cc5cn(nn5)CCO[C@@H]5C[C@@H]6OB(O[C@@H]6C5)[C@H](C)NC4=O)[C@@H](C)O)cc23)cc1 | 99.5 | 64 (≈ 69.2 µM) | 64 (≈ 69.2 µM) | 108 | 64 (≈ 69.2 µM) | -6.8 | 225 | 32 µg/mL | 98.5 | 64 (≈ 69.2 µM) | 20.4 | 32 (≈ 34.6 µM) | 42.8 | 23700 | 16 (≈ 17.3 µM) | 78.1 | -19.8 | 101 | 8.1 | 2.8 | Activity [16]: 106%; MIC (Staphylococcus aureus): 16 µg/mL (≈ 17.3 µM); Activity [17]: 58.5%; Activity [18]: 2.9%; Activity [19]: 94.2%
CCCCCCc1ccc(-c2ccc(C(=O)N3CC(CN)C[C@H]3C(=O)N[C@H](C(=O)N[C@@H](C)C(=O)N[C@@H](CC(N)=O)C(=O)N[C@@H](C)B(O)O)[C@@H](C)O)cc2)cc1 (some centres undefined) |  |  |  |  |  |  | 6 | 16 µM |  |  |  |  |  | 16000 |  |  |  |  |  | 2.5 | 
CCCCCCc1ccc(-n2cc(C(=O)N[C@@H](CCCN)C(=O)N[C@H](C(=O)N[C@@H](C)C(=O)N[C@H]3Cc4cn(nn4)CCO[C@@H]4C[C@@H]5OB(O[C@@H]5C4)[C@H](C)NC3=O)[C@@H](C)O)ccc2=O)cc1 | 101 | > 64 | > 64 | 101 | > 64 | 15.8 | 495 | > 64 µg/mL | 98.8 | > 64 | 32.6 | > 64 | 59.3 | > 64000 | > 64 | 95.3 | 17 | 111 | 24.3 | 0.03 | Activity [16]: 109%; MIC (Staphylococcus aureus): 64 µg/mL (≈ 70.9 µM); Activity [17]: 90%; Activity [18]: 17.3%; Activity [19]: 98.3%
C[C@@H]1NC(=O)[C@@H](NC(=O)[C@H](C)NC(=O)[C@@H](NC(=O)[C@H](CCCN)NC(=O)c2ccc(-c3ccccc3)cc2)[C@@H](C)O)Cc2cn(nn2)CCO[C@@H]2C[C@@H]3OB1O[C@@H]3C2 | 84.9 | > 64 | > 64 | 94.6 | > 64 | 9.7 | 72 | > 64 µg/mL | 88.3 | > 64 | 11.8 | > 64 | 12 | > 64000 | > 64 | 48.6 | 7.2 | 83.8 | 10.6 | 0.2 | Activity [16]: 100%; MIC (Staphylococcus aureus): > 64 µg/mL; Activity [17]: 26.4%; Activity [18]: 9.9%; Activity [19]: 68.9%
C[C@@H]1NC(=O)[C@@H](NC(=O)[C@H](C)NC(=O)[C@@H](NC(=O)[C@H](CCCN)NC(=O)c2ccc(=O)n(-c3ccccc3)c2)[C@@H](C)O)Cc2cn(nn2)CCO[C@@H]2C[C@@H]3OB1O[C@@H]3C2 | 97.5 | > 64 | > 64 | 82.4 | > 64 | 26.8 | 1660 | > 64 µg/mL | 101 | > 64 | 66.9 | > 64 | 69.5 | > 64000 | > 64 | 100 | 10.4 | 104 | 62.1 | 0.04 | Activity [16]: 84.6%; MIC (Staphylococcus aureus): > 64 µg/mL; Activity [17]: 105%; Activity [18]: 42.8%; Activity [19]: 91.6%
